In test [1] the target is T1, Trypanothione reductase (Trypanosoma cruzi, UniProt P28593). Description: (§1) Inhibitory constant against recombinant Trypanosoma cruzi trypanothione reductase was determined photometrically at 25 degree C in TR assay buffer (40 mM Hepes, 1 mM EDTA, pH 7.5). The essentials: (§2)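 Spectrophotometric TR assay at 25 °C, 40 mM Hepes, 1 mM EDTA, pH 7.5; 100 μM NADPH, 10–15 mU TR; reaction started with TS2, A340 decrease followed. TS2 varied at several fixed inhibitor concentrations (e.g. 5, 10, 20 μM); Ki from slopes and x-axis intercepts of Lineweaver–Burk plots, Dixon plots also used; data at least in duplicate.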

Test [2] concerns the target Trypanothione reductase (Trypanosoma cruzi) (UniProt P28593). The description is as §1. A digest of the protocol: as §2
The target is the same in test [3]. Description: Inhibitory activity (100 uM) against recombinant Trypanosoma cruzi trypanothione reductase was determined in presence of Trypanothione disulfide (110 uM). The essentials: (§3)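 Recombinant T. cruzi TR, 10–15 mU, in 40 mM Hepes, 1 mM EDTA, pH 7.5, 25 °C, 100 μM NADPH; activity at fixed TS2 (40 or 110 μM) without and with 100 μM inhibitor; TS2 starts reaction, A340 decrease monitored; DMSO controls where needed. Inhibitor stocks 4 mM in DMSO or water.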

Test [4] shares this target. Description: Inhibitory activity (100 uM) against recombinant Trypanosoma cruzi trypanothione reductase was determined in presence of Trypanothione disulfide (40 uM). The essentials: as §3
Test [5] has as its target T2, Glutathione reductase, mitochondrial (Homo sapiens) (UniProt P00390).
T2 sequence (whole entry): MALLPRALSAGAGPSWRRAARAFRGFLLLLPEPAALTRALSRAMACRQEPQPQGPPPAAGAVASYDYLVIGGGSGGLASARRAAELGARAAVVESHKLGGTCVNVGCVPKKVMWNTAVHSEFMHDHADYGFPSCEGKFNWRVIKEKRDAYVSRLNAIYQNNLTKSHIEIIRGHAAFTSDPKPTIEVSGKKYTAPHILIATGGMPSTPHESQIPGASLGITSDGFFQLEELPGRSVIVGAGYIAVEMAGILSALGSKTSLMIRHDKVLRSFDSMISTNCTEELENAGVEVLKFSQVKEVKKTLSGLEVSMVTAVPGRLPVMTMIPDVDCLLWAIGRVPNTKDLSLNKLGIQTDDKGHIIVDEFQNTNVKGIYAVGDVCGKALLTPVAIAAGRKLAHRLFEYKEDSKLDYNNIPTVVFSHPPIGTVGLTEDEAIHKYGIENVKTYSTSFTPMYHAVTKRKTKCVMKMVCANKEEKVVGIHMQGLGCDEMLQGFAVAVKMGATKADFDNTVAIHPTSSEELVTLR
Put plainly: (§4) Inhibitory constant against human glutathione reductase. The essentials:
(§5)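 Human GR kinetics in phosphate/KCl/EDTA buffer pH 6.9 at 25 °C, 100 μM NADPH, 5–10 mU GR; GSSG varied (40–1000 μM) at two fixed inhibitor levels, 120 and 240 μM; DMSO controls.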

The target in test [6] is T2, Glutathione reductase, mitochondrial (Homo sapiens). Description: Percent inhibition of human glutathione reductase at 100 uM relative to 100 uM GSSG.
For test [7] the target is unchanged. Put plainly: Inhibitory activity against human Glutathione reductase relative to GSSG (100 uM).
The target in test [8] is T1, Trypanothione reductase. Put plainly: Competitive inhibitory constant against recombinant Trypanosoma cruzi trypanothione reductase was determined photometrically at 25 degree C in TR assay buffer (40 mM Hepes, 1 mM EDTA, pH 7.5). The essentials:
as §2

The target in test [9] is T3, Glutathione reductase, mitochondrial (Homo sapiens, UniProt P00390).
T3 sequence (P00390 whole entry): T2 sequence (whole entry)
Described as §4. A digest of the protocol:
as §5

Bounds are passed on as bounds.

This note sets out measurements from ChEMBL document CHEMBL1145161, “Inhibitors of Trypanosoma cruzi trypanothione reductase revealed by virtual screening and parallel synthesis” (J Med Chem, 2005).

The Ki is the equilibrium dissociation constant of an inhibitor or competing ligand from its target. The inhibition is the share of the control response that was lost under treatment.

T1 sequence (P28593 whole entry): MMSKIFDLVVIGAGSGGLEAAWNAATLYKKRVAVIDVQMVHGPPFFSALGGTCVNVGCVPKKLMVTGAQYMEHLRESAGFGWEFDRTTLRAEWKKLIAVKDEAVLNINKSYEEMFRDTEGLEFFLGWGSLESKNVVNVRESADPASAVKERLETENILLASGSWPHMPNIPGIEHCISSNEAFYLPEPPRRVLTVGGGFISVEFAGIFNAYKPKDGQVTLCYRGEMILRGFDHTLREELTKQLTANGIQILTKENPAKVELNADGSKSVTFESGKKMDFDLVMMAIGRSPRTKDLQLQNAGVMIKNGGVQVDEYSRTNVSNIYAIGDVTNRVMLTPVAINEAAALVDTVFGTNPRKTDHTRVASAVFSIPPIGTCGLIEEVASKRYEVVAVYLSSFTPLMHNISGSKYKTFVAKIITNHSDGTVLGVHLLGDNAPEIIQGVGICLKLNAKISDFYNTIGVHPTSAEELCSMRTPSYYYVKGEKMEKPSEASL
Sequence of Trypanothione reductase (Trypanosoma cruzi) (P28593 whole entry, looked up): as the sequence (P28593 whole entry) above

Regarding `COc1cc(C(=N)NCCCCCCCCNC(=N)c2ccc(OCc3ccccc3)c(OC)c2)ccc1OCc1ccccc1`, in [1], the Ki came to 5 µM.
As to `O=C(Cc1cccc2ccccc12)NCCNC(=O)C1(NC(=O)C(=O)c2ccc([N+](=O)[O-])cc2)CCNCC1`, in test [1], the Ki was 6.2 µM. Besides, the Ki' in [2] amounted to 8.5 µM.
For `N=C(NC1CCC(CC2CCC(NC(=N)c3cccs3)CC2)CC1)c1cccs1` (stereo not given), the inhibition in [3] amounted to 16%; in test [4], 17%.
Turning to `N=C(NCCCCCCNC(=N)NC(=N)Nc1ccc(Cl)cc1)NC(=N)Nc1ccc(Cl)cc1`, the Ki' in test [5] amounted to 210 µM.
For `N=C(NCCOCCOCCNC(=N)c1cnccn1)c1cnccn1`, the values for the inhibition in [3] and in [4] were less than 10% and 11%, respectively.
For the compound `N=C(NCCOCCOCCNC(=N)c1cccs1)c1cccs1`, the figures for the inhibition in test [3] and in test [4] were less than 10% and 14%, respectively.
For `CN1CCN(CCC/N=C(\N)c2cccs2)CC1`, in that order: less than 10% and less than 10%.
The matching figures for `CN1CCN(CC/N=C(\N)c2ccc3[nH]ccc3c2)CC1`: 31% and 39%.
With `N=C(NC1CCC(CC2CCC(NC(=N)c3cnccn3)CC2)CC1)c1cnccn1` (stereo not given), the inhibition in test [3] and in [4] was less than 10% throughout.
Consider `COc1cc(C(=N)NC2CCC(CC3CCC(/N=C(\N)c4ccc(OCc5ccccc5)c(OC)c4)CC3)CC2)ccc1OCc1ccccc1` (stereo not given), for which the results for the inhibition in test [3], in test [4] and in test [6] were 97%, 94% and 35%, respectively. Further, the Ki in test [1] came to 2 µM. Also, in test [2], the Ki' is 16 µM.
In the case of `N=C(NCCc1cccnc1)c1sccc1Br`, the inhibition in [3] was 15%; in test [4], 14%.
On to `N=C(CCCCCCCC(=N)NCC#Cc1ccccc1)NCC#Cc1ccccc1`, for which the inhibition was 69% in test [3], 5% in test [7] and 80% in [4]. Also, in test [8], the Ki came out at 6 µM.
`CN1CCN(CCC/N=C(\N)c2sccc2Br)CC1`: the inhibition in test [3] and in test [4] was less than 10% each time.
For the compound `COc1cc(C(=N)Nc2ccc(Oc3ccc(NC(=N)c4ccc(OCc5ccccc5)c(OC)c4)cc3)cc2)ccc1OCc1ccccc1`, the values for the inhibition in [3], in test [7] and in [4] were 90%, 45% and 95%, respectively. Moreover, the Ki' in test [2] was 22 µM.
As to `N=C(Nc1ccc(Oc2ccc(NC(=N)c3cccs3)cc2)cc1)c1cccs1`, the values for the inhibition in test [3] and in test [4] were 12% and 11%, respectively.
In the case of `COc1cc(C(N)=Nc2ccc(Oc3ccc(N=C(N)c4ccc(OCc5ccccc5)c(OC)c4)cc3)cc2)ccc1OCc1ccccc1`, the Ki in [1] came out at 2 µM.
Take `N=C(NCCc1cccnc1)c1cccs1`: the inhibition in [3] and in test [4] was less than 10% in each case.
Take `N=C(NCCCCCCCCNC(=N)c1cccs1)c1cccs1`: the inhibition in [3] is less than 10%; in [4] it was 15%.
Take `COc1cc(C(=N)NCCCCCCCCN=C(N)c2ccc(OCc3ccccc3)c(OC)c2)ccc1OCc1ccccc1`: the inhibition came out at 85% in [3] and 92% in [4]. Moreover, the Ki' in test [2] came to 47 µM.
Take `[H]/N=C(\N/C(=N/[H])NCCCCCCNC(=N)NC(=N)Nc1ccc(Cl)cc1)Nc1ccc(Cl)cc1` [CHLORHEXIDINE]: the Ki in test [9] is 192 µM; in [1] it was 2 µM.
